Activity calls are given as the source filed them.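 Rule for the calls: active = compound seen by mass spectrometry to covalently label the enzyme's active site serine; inactive = no covalent labeling seen.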
Biological target: Platelet-activating factor acetylhydrolase (Homo sapiens) (UniProt Q13093)
Experiment: covalent active-site labeling of pPAFAH, late-stage follow-up, mechanism study, biochemical, LC-MS/MS (AID 588788)
Conditions: purified recombinant pPAFAH
Method in brief: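 System – recombinant human pPAFAH hydrophobic-patch triple mutant · Input – pPAFAH at 40 µM before compound addition · Schedule – compound exposure 60 min, 37 °C · Dosing – one dose, 100 µM final · Medium – DPBS buffer · Evaluation – catalytic serine covalent adduct presence · Controls – DMSO-only enzyme sample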

Chain of Platelet-activating factor acetylhydrolase (Homo sapiens) (Q13093 42-441 I120A/L123A/L124A limits assumed): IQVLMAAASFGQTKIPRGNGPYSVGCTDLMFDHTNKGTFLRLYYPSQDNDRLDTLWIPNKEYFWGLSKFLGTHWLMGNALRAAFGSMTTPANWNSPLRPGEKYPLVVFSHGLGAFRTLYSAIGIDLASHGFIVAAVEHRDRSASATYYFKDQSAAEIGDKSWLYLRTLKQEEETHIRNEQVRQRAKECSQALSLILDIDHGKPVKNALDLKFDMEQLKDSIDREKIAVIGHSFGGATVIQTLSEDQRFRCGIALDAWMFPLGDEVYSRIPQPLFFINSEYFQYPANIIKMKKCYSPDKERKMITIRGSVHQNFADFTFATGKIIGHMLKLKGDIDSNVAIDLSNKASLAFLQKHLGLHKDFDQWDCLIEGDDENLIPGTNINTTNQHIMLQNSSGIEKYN

- outcome: active; covalent
SMILES: Cc1cc(N2CCN(C(=O)Oc3ccc(-c4ccccc4)cn3)CC2)c2ccccc2n1

Source: PubChem BioAssay AID588788 (The Scripps Research Institute Molecular Screening Center, 2011)
